Tests used:
[1] = system: SARS-CoV-2 B.1.617.2 pseudovirus; settings: in vivo, ip
[2] = system: STING-dependent IRF3; settings: ref [44]; cited from earlier work
[3] = system: SARS-CoV-2 B.1.351 pseudovirus; settings: in vivo, ip
[4] = system: IKBKE kinase-dependent activity of IRF3; settings: ref [44]; cited from earlier work
[5] = system: SARS-CoV-2 infection and symptomatology; settings: in vivo; cited from earlier work
[6] = system: RIG-I-like receptor (RLR) signaling pathway; assay: Transcriptome sequencing analysis of lymph node immune cells; type: in vivo, Balb/c mice; settings: WGCNA; AAS (Fig. 4g) or naked amantadine (Fig S7)
[7] = naked amantadine; ref [33], [54], [55]; cited from earlier work
[8] = system: animal model; settings: repeated injections with high dose; ref [28]; cited from earlier work
[9] = system: DC 2.4 cells; assay: DC 2.4 activation by flow cytometry; type: cell-based; settings: 10 μg/mL, 24 h
Outline: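 DC 2.4 cells (1 × 10^6 per well) were cultured 12 h, then exposed to 10 μg test compound or tetrapeptide for 24 h. Staining used DAPI live/dead for viability, anti-CD40 and anti-CD86 for maturation, and anti-IL-4 and anti-TNF-α for function. At least 50,000 cells per sample were read by flow cytometry.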

[10] = naked amantadine; ref [33], [54], [55]; cited from earlier work; remark: listed apart in the source
[11] = system: immunoregulatory cytokines such as interferons and tumor necrosis factors; settings: in vivo and in vitro, ref [29], [30], [31], [32]; cited from earlier work
[12] = system: DC 2.4 cells; assay: Cellular uptake inhibition; type: cell-based; settings: read-out: inhibition rate of AAS uptake by DCs
Outline: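 DC 2.4 cells were grown in DMEM with 10% FBS and penicillin/streptomycin at 37 °C, 5% CO2, then seeded at 5 × 10^5 per well for 24 h. Cells were pretreated 1 h with 5 μM cytochalasin B or cytochalasin D, then given 5 μg Cy5-labelled AAS for 2 h. They were washed in PBS/2% FBS, fixed in 2% paraformaldehyde for 10 min, and Cy5 uptake was read by flow cytometry.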

In the case of `CCn1c(-c2nonc2N)nc2c(C#CC(C)(C)O)ncc(OC[C@H]3CCCNC3)c21` [GSK690693], the “decrease of neutralizing antibody against B.1.617.2 vs AAS+RBD group” value [1] is given as 6 fold, the “inhibition of STING-dependent IRF3 activation” value [2] is given as “inhibit the activation of STING-dependent IRF3” and the “decrease of neutralizing antibody against B.1.351 vs AAS+RBD group” value [3] is given as 7 fold. For the same compound, the “inhibition of IKBKE kinase-dependent activity of IRF3 (GSK690693)” value [4] was “inhibit the IKBKE kinase-dependent activity of IRF3”.

In the case of `NC12CC3CC(CC(C3)C1)C2` [amantadine], the “prevention of SARS-CoV-2 infection and symptomatology” value [5] is listed as “can prevent SARS-CoV-2 infection and symptomatology”, the “protein-protein interaction (PPI) network key genes” value [6] is listed as “three RLR signaling pathway-related genes (Oasl2, RIG-I and IRF3) located in the central position” and the water solubility [7] is listed as “unsatisfactory water solubility”. For the same compound, the adverse reactions [8] was “not observed”, the “immunostimulation activity against immune cells” value [9] was “possesses the immunostimulation activity” and the “half-life period in vivo” value [10] was “short half-life period”. The “secretion of immunoregulatory cytokines” value [11] was “increase the secretion of multiple immunoregulatory cytokines”.

`C=C1[C@@H](C)[C@H]2[C@H](Cc3ccccc3)NC(=O)[C@]23OC(=O)/C=C/[C@H](O)CCC[C@@H](C)C/C=C/[C@H]3[C@@H]1O` [cytochalasin B] gave an inhibition at 5 µM [12] of 11.7%.

For `C=C1[C@@H](C)[C@H]2[C@H](Cc3ccccc3)NC(=O)[C@]23[C@H](OC(C)=O)/C=C/[C@@](C)(O)C(=O)[C@@H](C)C/C=C/[C@H]3[C@@H]1O` [cytochalasin D], the inhibition at 5 µM [12] was 46%.

In the case of `CN(C)c1ccc(C(=C2C=CC(=[N+](C)C)C=C2)c2ccccc2)cc1.CN(C)c1ccc(C(=C2C=CC(=[N+](C)C)C=C2)c2ccccc2)cc1.O=C(O)C(=O)O.O=C([O-])C(=O)O.O=C([O-])C(=O)O` [malachite green oxalate], the “decrease of neutralizing antibody against B.1.351 vs AAS+RBD group” value [3] is reported as 4 fold.

Reference: article PMC8752318 (Nano Today, 2022)
